The record followed here is ChEMBL document CHEMBL1127442, “Triazolinone biphenylsulfonamide derivatives as orally active angiotensin II antagonists with potent AT1 receptor affinity and enhanced AT2 affinity” (J Med Chem, 1994).

Where “and” joins values, the source holds several entries; their conditions need not be identical. Equal values may be shown once. Calls of active or inactive are those of the source. The calls are words filed in the database; no cut-off is given here.

In assay [1] the test system is Rattus norvegicus. The experiment in a line: Inhibition of AII pressor response by the compound in conscious, normotensive rats, at 1 (mg/kg) intravenous dose. It counts as functional. An outline of the steps:
(§1)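 Male Sprague-Dawley rats (300-400 g) were conscious and catheterized for iv dosing and arterial pressure. Compound was given iv or po as the potassium salt in water, with PEG 400 for some oral doses. […] Peak inhibition is the mean of ≥2 rats.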

Assay [2] relates to Monkey. Description: Time from onset of action until significant (i.e., >=30%) inhibition of pressor response is no longer observed, at 3 (mg/kg) peroral dose. In kind it is functional, Cercopithecidae.
Assay [3] addresses T1, Type-1 angiotensin II receptor (Oryctolagus cuniculus, UniProt P34976).
T1 sequence (P34976 whole entry): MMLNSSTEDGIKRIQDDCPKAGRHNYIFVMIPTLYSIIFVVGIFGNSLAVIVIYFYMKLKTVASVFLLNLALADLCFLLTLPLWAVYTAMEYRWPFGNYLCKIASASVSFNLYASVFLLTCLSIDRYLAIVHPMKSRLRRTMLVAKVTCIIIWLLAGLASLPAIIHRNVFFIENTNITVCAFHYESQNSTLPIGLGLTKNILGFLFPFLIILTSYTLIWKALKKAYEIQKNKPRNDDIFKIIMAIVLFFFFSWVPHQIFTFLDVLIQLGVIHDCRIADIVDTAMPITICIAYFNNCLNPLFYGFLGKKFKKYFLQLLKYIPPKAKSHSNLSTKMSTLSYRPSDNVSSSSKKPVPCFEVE
Description: In vitro inhibitory activity against angiotensin II rabbit aorta AT1 receptor using radioligand [125I]-Sar Ile-AII. In kind it is tissue-based.

The subject of assay [4] is Rattus norvegicus. The experiment in a line: Inhibition of AII pressor response by the compound in conscious, normotensive rats, at 1 (mg/kg) peroral dose. In kind it is functional. The essentials:
as §1

The test system of assay [5] is Rattus norvegicus. The experiment in a line: (§2) Time from onset of action until significant (i.e., >=30%) inhibition of pressor response is no longer observed, at 1 (mg/kg) intravenous dose. It counts as functional.
In assay [6] the test system is Rattus norvegicus. Description: Time from onset of action until significant (i.e., >=30%) inhibition of pressor response is no longer observed, at 1 (mg/kg) peroral dose. It counts as functional. An outline of the steps: (§3)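 Conscious catheterized male Sprague-Dawley rats received compound iv or po as the water-soluble potassium salt, or in PEG 400 orally. AII (0.1 μg/kg iv) boluses were repeated at intervals while the compound was active.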

Assay [7] concerns the target T2, Type-2 angiotensin II receptor (Rattus norvegicus, UniProt P35351).
T2 sequence (P35351 whole entry): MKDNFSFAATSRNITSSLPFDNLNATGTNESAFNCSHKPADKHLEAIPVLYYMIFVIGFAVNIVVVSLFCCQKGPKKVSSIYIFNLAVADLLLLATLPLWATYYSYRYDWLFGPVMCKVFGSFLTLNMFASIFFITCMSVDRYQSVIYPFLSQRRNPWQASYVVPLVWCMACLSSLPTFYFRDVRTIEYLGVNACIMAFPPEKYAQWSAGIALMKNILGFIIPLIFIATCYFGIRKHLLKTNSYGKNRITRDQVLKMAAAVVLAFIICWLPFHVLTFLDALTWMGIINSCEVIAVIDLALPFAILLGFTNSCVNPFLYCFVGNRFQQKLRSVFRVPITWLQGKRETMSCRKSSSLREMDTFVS
The experiment in a line: In vitro inhibitory activity against angiotensin II rat midbrain AT2 receptor using radioligand [125I]-Sar Ile-AII. An outline of the steps:
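Dithiothreitol ([…]) was added to the assay mixture to abolish residual AT1 binding. Tubes were run in duplicate, and IC50 came from nonlinear regression of displacement curves.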

Assay [8] concerns Monkey. Description: Inhibition of AII pressor response by the compound in conscious, normotensive monkey, at 3 (mg/kg) peroral dose. It counts as functional, Cercopithecidae. An outline of the steps: (§4)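 Rhesus monkeys were conscious, given furosemide (5 mg/kg iv) the prior evening, and fasted 18 h with water available. They sat chaired with minimal restraint. AII and iv compound went through saphenous or brachial vein catheters, and oral compound by nasogastric tube. Peak % inhibition of the AII pressor response was measured otherwise as in the rat protocol.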

For assay [9], the system named is Rattus norvegicus. Description: (§5) Time from onset of action until significant (i.e., >=30%) inhibition of pressor response is no longer observed, at 0.3 (mg/kg) peroral dose. In kind it is functional. The essentials: as §3
Assay [10] relates to Rattus norvegicus. The experiment in a line: Inhibition of AII pressor response by the compound in conscious, normotensive rats, at 0.3 (mg/kg) intravenous dose. It counts as functional. An outline of the steps: as §1
For assay [11], the system named is Rattus norvegicus. Description: Time from onset of action until significant (i.e., >=30%) inhibition of pressor response is no longer observed, at 0.1 (mg/kg) intravenous dose. It counts as functional. The essentials:
as §3

Assay [12] deals with Rattus norvegicus. The experiment in a line: Time from onset of action until significant (i.e., >=30%) inhibition of pressor response is no longer observed, at 0.1 (mg/kg) peroral dose. It counts as functional. The essentials: as §3
Assay [13] deals with Rattus norvegicus. Description: Inhibition of AII pressor response by the compound in conscious, normotensive rats, at 0.1 (mg/kg) peroral dose. It counts as functional. An outline of the steps:
as §1

Assay [14] has as its system Rattus norvegicus. The experiment in a line: Inhibition of AII pressor response by the compound in conscious, normotensive rats, at 0.3 (mg/kg) peroral dose. It counts as functional. An outline of the steps: as §1
The test system of assay [15] is Rattus norvegicus. The experiment in a line: Inhibition of AII pressor response by the compound in conscious, normotensive rats, at 0.1 (mg/kg) intravenous dose. In kind it is functional. An outline of the steps:
as §1

Assay [16] has as its system Rattus norvegicus. Description: Inhibition of AII pressor response by the compound in conscious, normotensive rats, at 3 (mg/kg) intravenous dose. It counts as functional. An outline of the steps: as §1
The subject of assay [17] is Rattus norvegicus. Description: Time from onset of action until significant (i.e., >=30%) inhibition of pressor response is no longer observed, at 0.3 (mg/kg) peroral dose; NA= Not active. In kind it is functional, organism-based. An outline of the steps:
as §3

Assay [18] deals with Rattus norvegicus. Description: Time from onset of action until significant (i.e., >=30%) inhibition of pressor response is no longer observed, at 3 (mg/kg) intravenous dose. It counts as functional. An outline of the steps: as §3
Assay [19] deals with Monkey. The assay is described as §5. In kind it is functional, Cercopithecidae. The conditions noted are these: in the assay text read “intravenous” for “peroral”.
Assay [20] can be described thus: Inhibition of AII pressor response by the compound in conscious, normotensive rhesus monkeys, at 1 (mg/kg) intravenous dose.
A short description of assay [21]: Inhibition of AII pressor response by the compound in conscious, normotensive rhesus monkeys, at 0.3 (mg/kg) intravenous dose.
In assay [22] the test system is Monkey. Described as §2. It counts as functional, Cercopithecidae.
For assay [23], the system named is Monkey. The experiment in a line: Time from onset of action until significant (i.e., >=30%) inhibition of pressor response is no longer observed, at 10 (mg/kg) peroral dose.
Assay [24] concerns Monkey. The experiment in a line: Inhibition of AII pressor response by the compound in conscious, normotensive monkey, at 3 (mg/kg) peroral dose; NA= Not active. It counts as functional, organism-based. The note with it: Cercopithecidae. The essentials:
as §4

The subject of assay [25] is Monkey. The conditions noted are these: Cercopithecidae.
In assay [26] the test system is Monkey. Description: Inhibition of AII pressor response by the compound in conscious, normotensive monkey, at 0.3 (mg/kg) intravenous dose. In kind it is functional, Cercopithecidae. An outline of the steps:
as §4

The subject of assay [27] is Monkey. The experiment in a line: Inhibition of AII pressor response by the compound in conscious, normotensive monkey, at 10 (mg/kg) peroral dose. In kind it is functional, Cercopithecidae. The essentials: as §4
Assay [28] relates to Monkey. The experiment in a line: Time from onset of action until significant (i.e., >=30%) inhibition of pressor response is no longer observed, at 10 (mg/kg) peroral dose. It counts as functional, Cercopithecidae. The essentials: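 Conscious rhesus monkeys were pretreated with furosemide (5 mg/kg iv) and fasted 18 h. Compound was given orally by nasogastric tube, and AII challenges were given iv via a venous catheter, otherwise as in rats.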

As for `CCCCc1nn(-c2ccccc2C(F)(F)F)c(=O)n1Cc1ccc(-c2ccccc2S(=O)(=O)NC(=O)c2ccco2)cc1`, the results for the Inhibition in the assay with Rattus norvegicus [1], in the assay on Rattus norvegicus [4] and in the assay on Monkey [8] were 85%, 70% and 54%, respectively. Further, the figures for the Duration in the assay on Monkey [2], in the assay on Rattus norvegicus [5] and in the assay on Rattus norvegicus [6] were 4 h, greater than 6 h and 3.7 h, respectively. In addition, the IC50 in assay [3] was found to be 0.26 nM; in assay [7], 120 nM.

Consider `CCCCc1nn(-c2ccccc2C(F)(F)F)c(=O)n1Cc1ccc(-c2ccccc2S(=O)(=O)NC(=O)OC(C)(C)C)cc1`, for which the Duration with Rattus norvegicus [9] is >4.5 h and >3.5 h; in the assay with Rattus norvegicus [5], greater than 6 h; in the assay on Rattus norvegicus [6] it was greater than 6 h; in the assay on Rattus norvegicus [11], greater than 4.5 h; in the assay with Rattus norvegicus [12], greater than 3 h. The Inhibition in the assay with Rattus norvegicus [10] was 78%; with Rattus norvegicus [13], 77%; in the assay on Rattus norvegicus [14] it was 81%; with Rattus norvegicus [15] it was 76%. Besides, the IC50 in [3] was determined as 0.45 nM; in [7], 17 nM.

As for `CCCCc1nn(-c2ccccc2C(F)(F)F)c(=O)n1Cc1ccc(-c2ccccc2S(=O)(=O)NC(=O)c2ccccc2)cc1.ClCCl`, the Inhibition is 87% with Rattus norvegicus [16], 31% in the assay on Rattus norvegicus [10], 88% in assay [20] and 80% in assay [21]. The Duration entry in the assay on Rattus norvegicus [17] was “inactive”. In addition, the Duration was greater than 6 h with Rattus norvegicus [18]; less than 0.5 h in the assay on Rattus norvegicus [9]; 5 h in the assay on Monkey [19]; greater than 6 h with Monkey [22]; greater than 4 h in the assay with Monkey [23]. For the same compound, the IC50 was determined as 0.43 nM in [3] and 300 nM in assay [7]. Also, the inhibition result in the assay with Rattus norvegicus [14] was “inactive”.

Turning to `CCCCc1nc(Cl)c(CO)n1Cc1ccc(-c2ccccc2-c2nnn[nH]2)cc1` [LOSARTAN], in the assay on Monkey [24], the inhibition entry is “inactive”. In addition, the Inhibition is recorded as 78% in the assay with Rattus norvegicus [1]; 52% in the assay with Rattus norvegicus [10]; 58% in the assay on Rattus norvegicus [4]; 49% with Monkey [26]; 50% in the assay on Monkey [27]. Moreover, the Duration is greater than 6 h in the assay on Rattus norvegicus [18], 5.5 h in the assay on Rattus norvegicus [9], 0.1 h in the assay on Monkey [19] and 2.1 h with Monkey [28]. Also, in the assay with Monkey [25], the Duration entry was “inactive”.

Usually Inhibition stands for the change of the read-out against control, counted positive when it falls. One may read the IC50 as the concentration needed to halve the response being measured.
